# Screening data: PubChem BioAssay, The Scripps Research Institute Molecular Screening Center
# This is a sample that favours compounds with a hit; in the whole collection about 1.8% have one here.
# CHRM5 antagonist: human M5 muscarinic receptor antagonists, primary screen, CHO cells, Fluo-8 calcium fluorescence; CHO-hM5 cells, ACh EC80; inhibition, % at 3 µM; hit rate 0.59% among 360,000; AID 624040, 2012;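 active = inhibition above a per-plate cutoff, the mean of that plate's test compounds plus 3 SD, cut at about 27% in these data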
# Target sequence (P08912 whole entry, looked up): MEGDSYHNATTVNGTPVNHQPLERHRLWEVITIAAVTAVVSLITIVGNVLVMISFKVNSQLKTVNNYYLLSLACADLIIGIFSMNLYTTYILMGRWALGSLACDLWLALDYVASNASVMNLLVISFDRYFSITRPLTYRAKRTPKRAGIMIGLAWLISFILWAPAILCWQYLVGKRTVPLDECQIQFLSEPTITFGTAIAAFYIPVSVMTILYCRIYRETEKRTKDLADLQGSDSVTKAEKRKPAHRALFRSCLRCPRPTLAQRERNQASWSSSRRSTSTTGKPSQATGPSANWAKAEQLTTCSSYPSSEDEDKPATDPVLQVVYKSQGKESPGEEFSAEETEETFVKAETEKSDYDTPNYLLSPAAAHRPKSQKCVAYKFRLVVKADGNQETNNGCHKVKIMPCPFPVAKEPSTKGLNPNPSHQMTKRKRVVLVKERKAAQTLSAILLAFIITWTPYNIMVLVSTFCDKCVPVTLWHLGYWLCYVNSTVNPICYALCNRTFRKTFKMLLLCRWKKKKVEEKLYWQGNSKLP
# CHRM4 antagonist: human M4 muscarinic receptor antagonists, primary screen, CHO cells, Fluo-8 calcium fluorescence | CHO-hM4 cells, ACh EC80 | inhibition, % at 3 µM | hit rate 0.73% among 360,000;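 active = inhibition above its plate's cutoff, the mean inhibition of sample wells plus 3 SD, cut at about 27% in these data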
# CHRM4 agonist: human M4 muscarinic receptor agonists, primary screen, CHO-K1 cells, Fluo-8 calcium fluorescence. hit rate 0.14% among 360,000. CHO-K1 hM4/Gqi5; vehicle 0%, full acetylcholine response 100%. activation, % at 3 µM. Muscarinic acetylcholine receptor M4 (Homo sapiens), P08173;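 active = activation above the run mean over all test wells plus 3 SD, cut at about 32% in these data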;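 also: peak over basal fluorescence ratio per well then scaled between controls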
# M4 PAM: human M4 muscarinic receptor positive allosteric modulators, primary screen, CHO-K1 cells, Fluo-8 calcium fluorescence | AID 624126, 2012 | hit rate 0.4% among 360,000 | CHO-K1 hM4/Gqi5, ACh EC20; 0% = ACh EC20, 100% = maximal ACh | activation, % at 3 µM | Muscarinic acetylcholine receptor M4 (Homo sapiens), P08173;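 active = activation above its plate's cutoff, the mean activation of sample wells plus 3 SD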
# M5 ag: human M5 muscarinic receptor agonists, primary screen, CHO-K1 cells, Fluo-8 calcium fluorescence; CHO-K1 hM5 cells; 0% DMSO wells, 100% maximal acetylcholine response; hit rate 0.19% among 360,000; AID 624037, 2012; activation, % at 3 µM;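 active = activation above the run's mean over test compounds plus 3 SD, cut at about 23% in these data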;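 also: signal is peak over basal fluorescence ratio across the kinetic read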
# M5 PAM: human M5 muscarinic receptor positive allosteric modulators, primary screen, CHO-K1 cells, Fluo-8 calcium fluorescence | hit rate 0.3% among 360,000 | CHO-K1 hM5, ACh EC20 PAM; 0% = ACh EC20, 100% = ACh EC100 | activation, % at 3 µM | Muscarinic acetylcholine receptor M5 (Homo sapiens), P08912;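 active = activation above the run cutoff, the mean activation of all test compounds plus 3 SD, cut at about 18% in these data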
#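 Assay system – human M5 receptor in CHO-K1 cells · Read-out – % activation, ACh-normalized · Technique – Fluo-8 calcium fluorescence · Dosing – single-point, 3 µM nominal · Incubation – Fluo-8 loading 80 min at 37 °C plus 30 min room temperature · Repeats – singlicate, one well per test compound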
# A number is an active result; - = inactive.
SMILES,CHRM5 antagonist,CHRM4 antagonist,CHRM4 agonist,M4 PAM,M5 ag,M5 PAM
O=Cc1ccc(-c2ccccc2C(=O)O)o1,-,-,-,-,-,-
CCC1(c2ccc(F)cc2)NC(=O)N(CC(=O)Nc2ccc(N3CCCCC3)cc2)C1=O (centres undefined),-,-,-,-,27,-
COc1ccc(CN2CCNC(=O)C2CC(=O)N(C)Cc2ccon2)c(F)c1 (centres undefined),-,-,-,-,-,-
CC(C)(C)c1ccc(S(=O)(=O)N2C=CC(C(F)(F)F)=NCC2)cc1,-,-,-,-,-,-
CCOC(=O)C1CCCN(S(=O)(=O)c2ccc(Cl)nc2)C1 (centres undefined),-,-,-,-,-,-
Cc1cc(Cl)ccc1OCC(=O)Nc1ccncc1,33,-,-,-,-,-
CCN(C(=O)CSc1nccc(=O)[nH]1)C1CCCCC1,-,-,-,-,-,-
COc1ccc(C(NC(=O)C2CCN(Cc3ccc(Oc4ccccc4)cc3)CC2)c2ccccn2)cc1 (centres undefined),-,-,-,-,-,-
COc1cccc(CNc2nc(NCc3ccccc3)nc3ccsc23)c1,44.8,43.6,58.2,-,31.2,-
Cn1c(CC(=O)Nc2ccc(Cl)c(Cl)c2)n[nH]c1=S,-,-,-,-,-,-
NCC1OC(n2cnc3c(N)ncnc32)CC1O (centres undefined),-,-,-,-,-,-
S=C1NC[C@H](Cc2ccccc2)N1CCCCC1CCCCC1,-,-,-,-,-,-
O=C(c1ccc2nc(Cc3ccccc3F)oc2c1)N1CC[C@H](O)C1,-,-,-,-,-,-
COc1cc(C=O)ccc1OCC(=O)N1CCCC1,-,-,-,-,-,20
Fc1ccccc1CN1CCCN(C(=S)Nc2cccc(Cl)c2)C1,29,-,-,-,-,-
CCOC(=O)C1CCN(S(=O)(=O)c2ccc3c(c2)CCN3C(C)=O)CC1,31.8,-,-,-,-,-
OCCN1CCN(CCCN2c3ccccc3Sc3ccc(C(F)(F)F)cc32)CC1,-,-,-,-,-,-
CCc1cccc2sc(N3CCN(C(=O)c4ccc([N+](=O)[O-])o4)CC3)nc12,-,-,-,-,-,-
CCN(C(=O)/C=C/c1ccc2c(c1)OCO2)c1ccccc1,-,-,-,23.8,-,19.7
CCN(CC)CCCN(C(=O)c1cccc(C)c1)c1nc(-c2ccc(OC)cc2)cs1,-,35.3,-,65.0,-,-
CNc1nc2cc([N+](=O)[O-])c([N+](=O)[O-])cc2nc1NC,30,-,-,-,-,-
O=C(OCCN1C(=O)c2ccccc2C1=O)c1ccco1,-,-,-,-,-,19
COC(=O)[C@@]12C[C@@H](CC(=O)NCCCN3CCCC3=O)C(=O)N(CCc3ccc(OC)c(OC)c3)C1=CCC(C)(C)C2,-,-,-,-,-,-
O=c1c2ccccc2nc2sc(Nc3cccc(Cl)c3)nn12,-,-,-,-,-,20
CCCCn1c(N)c(N(CCOC)C(=O)C2CCN(S(=O)(=O)c3ccc(C)cc3C)CC2)c(=O)[nH]c1=O,-,-,-,24,-,-
SMILES,CHRM5 antagonist,CHRM4 antagonist,CHRM4 agonist,M4 PAM,M5 ag,M5 PAM
Oc1ccccc1CNc1ccc(Br)cn1,-,33,-,-,-,-
CCO/C(C)=N/Oc1cncnc1,-,-,-,-,-,-
NC(=O)CC(NC(=O)Cc1cccc2ccccc12)c1ccc(NC2CC3CCC2C3)c([N+](=O)[O-])c1 (centres undefined),-,-,-,-,-,19
Cc1cccc(N2CCN(C(=O)Cn3sc4nc(C)cc(C)c4c3=O)CC2C)c1 (centres undefined),-,53.9,-,-,-,-
COCn1c(-c2ccccc2)nc2ccccc21,-,-,-,28.8,-,-
Nc1nc2cc3c(cc2cc1C(=O)NCc1ccc(F)cc1)OCO3,27,-,-,-,-,-
C[C@H](CO)N1C[C@H](C)[C@@H](CN(C)S(=O)(=O)c2ccccc2)Oc2ccc(NC(=O)C3CC3)cc2C1=O,-,-,-,-,-,-
CC(C)N(CC#CC(O)(c1ccccc1)c1ccccc1)C(C)C,96,98,-,-,-,-
Cc1onc(-c2ccccc2Cl)c1C(=O)NNC(=O)c1ccccc1F,-,-,-,-,-,-
CCOC(=O)C1=C(C)OC(N)=C(C#N)C1c1cccc(C)c1 (centres undefined),-,-,-,-,-,-
CCC(=O)OCCNc1cc(SCCC(=O)OC)c2nonc2c1[N+](=O)[O-],-,-,-,-,-,-
COc1ccccc1C(=O)N/C(=C\c1cn(S(=O)(=O)N(C)C)c2ccccc12)C(=O)N1CCCCC1,-,-,-,-,-,-
COc1ccc(OCCCC(=O)ON=C(N)c2ccccc2Cl)cc1,-,-,-,-,-,-
O=C1c2cccc3c([N+](=O)[O-])ccc(c23)C(=O)N1c1ccccn1,28,-,-,-,-,-
CC(C)c1ccc(C2NC(=S)NC3=C2C(=O)CCC3)cc1 (centres undefined),-,27,-,-,-,-
COc1ccc(CCC(=O)OCC(=O)Nc2ccc(OC)c(OC)c2)cc1OC,-,-,-,-,-,-
OC(c1ccc(F)c(F)c1)c1nc(-c2ccccc2)cs1 (centres undefined),-,-,-,-,-,-
Cc1cccc(N2C(S)=C(C#N)C(=O)NC23CCCCC3)c1,-,-,-,-,-,-
CC(=O)C[C@H](O)CC(=O)[C@H]1OC(=O)[C@@H](C)CCCCc2ccccc21,-,-,-,-,-,-
Cc1cc(N2C(=O)C(O)=C(C(=O)c3cccs3)C2c2ccccc2)no1 (centres undefined),-,-,-,-,-,-
COc1ccc(NC(=O)COC(=O)CC2CC3CCC2C3)c([N+](=O)[O-])c1 (centres undefined),-,-,-,21,-,-
CCN(CC)CCNC(=O)c1ccc(NC(=O)c2cc(S(=O)(=O)N3CCCCC3)ccc2C)cc1,36.4,69.5,-,-,-,-
COc1ccc(-c2c(C)oc3c(CN4CCOCC4)c(O)ccc3c2=O)cc1,-,-,-,-,-,-
CC(=O)c1sc(NC(=O)CCS(=O)(=O)c2ccc(F)cc2)nc1C,-,-,-,-,-,-
CC1(C)CC(=O)C(=Cc2cn(CCC#N)nc2-c2ccc(Cl)cc2)C(=O)C1,-,-,-,20,-,-
